# Source: PubChem BioAssay (several laboratories)
# CaV13 ICDI inh: Disruptors of the CACNA1D IQ motif to Ca2+-dependent inactivation inhibitor domain association, primary screening, Förster resonance energy transfer in intact living …. HEK cells, CFP/YFP FRET ICDI-IQ, plate reader, 10 min; percent FRET-ratio fall versus neutral wells. inhibition, % at 12.3 µM. 0.098% of 340,000 active;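 active means mean replicate inhibition of at least 30% and at least 1% of replicates passing that level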;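 further: 0% = median of the neutral control wells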
# SR-BI HDL uptake: inhibitors of SR-BI mediated HDL lipid uptake, primary screen, ldlA[mSR-BI] cells, fluorescence, single point. ldlA[mSR-BI] CHO cells, DiI-HDL uptake fluorescence, 3 h. AID 488896, 2010. 0.96% of 320,000 active. inhibition, % at 12.5 µM;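 active means mean replicate inhibition of at least 70% and a set share of replicates each scoring 70 or more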;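 further: 0% = median of neutral control wells and 100% = median of positive control wells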
# Target sequence (Q61009 whole entry, looked up): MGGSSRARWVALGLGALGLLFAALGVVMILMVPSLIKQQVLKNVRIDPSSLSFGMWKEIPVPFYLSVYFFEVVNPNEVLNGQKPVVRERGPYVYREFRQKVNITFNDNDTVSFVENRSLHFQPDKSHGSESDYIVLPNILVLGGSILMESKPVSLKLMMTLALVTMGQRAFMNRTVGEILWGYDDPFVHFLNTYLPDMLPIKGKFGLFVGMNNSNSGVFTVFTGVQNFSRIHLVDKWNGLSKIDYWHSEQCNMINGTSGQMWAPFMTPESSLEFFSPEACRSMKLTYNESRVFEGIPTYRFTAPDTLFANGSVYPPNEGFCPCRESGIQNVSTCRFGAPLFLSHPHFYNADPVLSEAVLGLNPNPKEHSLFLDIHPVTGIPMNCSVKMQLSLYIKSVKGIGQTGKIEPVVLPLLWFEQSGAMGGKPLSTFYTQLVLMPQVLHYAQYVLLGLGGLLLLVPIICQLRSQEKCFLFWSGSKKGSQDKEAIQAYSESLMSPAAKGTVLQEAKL
# Efflux pump mplx: inhibitors of Candida efflux pumps in yeast, primary screen, S. cerevisiae, Nile Red, multiplex; S. cerevisiae Candida pump triplex; inhibition, % at 10 µM; 0.44% of 330,000 active; AID 485275, 2010;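 active means plate passing quality check with inhibition over a set limit, or well fluorescence over plate mean plus 4 SD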;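 further: Nile Red retained in pooled yeast measured as flow cytometry median fluorescence; 0% = buffer negative control and 100% = Enniatin B positive control; higher means more Nile Red kept so more efflux inhibition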
# FN deposition inh: inhibitors of fibronectin matrix deposition, primary screen, AH1F cells, Alexa488-fibronectin fluorescence, plate reader; AH1F fibroblasts, overnight; inhibition, % at 12.6 µM; 0.086% of 350,000 active;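 active means mean inhibition across replicates of 30% or more, regardless of how many single replicates reach that level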;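 further: positive control wells lacked labelled fibronectin entirely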
#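 Material: AH1F fibroblasts assembling fluorescent fibronectin matrix; amount: 10000 AH1F cells/well; medium: DMEM, 2% serum; reagent: Alexa488-fibronectin, 24 nM final in well; dosing: single compound dose, delivered by pin transfer; incubation: 1 h adhesion, overnight exposure; detection: fluorescence after three HBSS washes, excitation 485 nm, emission 525 nm; measure: fibronectin deposition inhibition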
# SR-BI uptake up: activators of SR-BI mediated DiI-HDL uptake, primary screen, ldlA[mSR-BI] CHO cells, DiI fluorescence. 3 h; 100 = double the neutral-control signal. activation, % at 12.5 µM. 0.096% of 320,000 active;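 active means mean replicate activation of at least 60% and every replicate at or above 60%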;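 further: 0% = median plate neutral-control signal and 100% = twice that signal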
#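 Material – SR-BI-overexpressing, LDLR-lacking CHO cells · Medium – BSA-supplemented, HEPES-buffered Ham's F12, pH 7.4 · Doses – single concentration · Times – compound with DiI-HDL co-incubation, 3 h at 37 °C · Measured by – bottom-read fluorescence, 550/595 nm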
# Yeast cmpd fluor: compound fluorescence in yeast efflux pump counter-screen. shares compounds with Efflux pump mplx. 4% of 1,700 active. fluorescence ratio to DMSO, % at 10 µM. S. cerevisiae AD/pABC3, flow cytometry;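 active means fluorescence ratio to DMSO above its plate's cutoff, the plate mean ratio plus 5 SD, cut at about 210% in these data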;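 further: unstained yeast with no Nile Red so the signal is compound autofluorescence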
# CaMdr1 efflux inh: inhibitors of Candida albicans Mdr1 efflux, confirmation, flow cytometry, singleplex, Cherry Pick1 set; shares compounds with Efflux pump mplx; 1% of 1,700 active; AID 588518, 2011; inhibition, % at 10 µM; S. cerevisiae AD/CaMDR1, Nile Red efflux; in the data active means inhibition above about 26%;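 further: 0% = DMSO vehicle and 100% = reference inhibitor; higher means more Nile Red retained so more efflux inhibition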
# CaCdr2 efflux inh: inhibitors of Candida albicans Cdr2 efflux pump, confirmation, S. cerevisiae AD/CaCDR2, flow cytometry, cherry pick 1, singleplex; shares compounds with Efflux pump mplx; Nile Red retention; Nile Red retention ratio vs DMSO, % at 10 µM; 4% of 1,700 active; AID 588520, 2011; in the data active means Nile Red retention ratio vs DMSO above about 190%;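 further: higher ratio means more blocking of Cdr2 efflux of the dye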
# CaCdr1 efflux inh: inhibitors of Candida albicans Cdr1 efflux pump, confirmation, S. cerevisiae AD/CaCDR1, flow cytometry, cherry pick 1, singleplex | AID 588522, 2011 | shares compounds with Efflux pump mplx | Nile Red efflux | 1% of 1,700 active | inhibition, % at 10 µM;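 active means inhibition above the screen-wide mean plus twice its standard deviation, cut at about 32% in these data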
# An asterisk follows results filed as active; u = inconclusive; x = not tested or not shown; + = active, no number. A selection: hits, their analogues and other compounds. The true share with any hit is near 1.2%.
SMILES,CaV13 ICDI inh,SR-BI HDL uptake,Efflux pump mplx,FN deposition inh,SR-BI uptake up,Yeast cmpd fluor,CaMdr1 efflux inh,CaCdr2 efflux inh,CaCdr1 efflux inh
CO[C@H]1CN(C)C(=O)c2cc(NS(C)(=O)=O)ccc2OC[C@H](C)N(CC2CCCCC2)C[C@H]1C,x,x,x,12,x,x,x,x,x
CN1C(=O)c2cc(NS(=O)(=O)c3ccc(Cl)cc3)ccc2OC[C@@H]2O[C@H](CC(=O)N3CCc4ccccc4C3)CC[C@H]21,x,x,x,5,x,x,x,x,x
Cc1cc(O)c(Sc2ncn[nH]2)cc1NS(=O)(=O)c1ccc(Cl)cc1,-2,-14,0,12,14,103,0,96,0
COc1ccc(C(=O)NN/C(C)=C/C(=O)c2ccccc2)cc1,-5,17,1,2,-17,x,x,x,x
CN(C)C(=O)CSc1nc2ccc(N3C(=O)c4ccccc4C3=O)cc2s1,0,1,0.7*,3,-1,90,0,100,0
Cc1ccc(C(=O)Nc2nc(C)c(C(=O)N(C)C)s2)o1,-6,-26,0,11,26,x,x,x,x
O=C(COC(=O)c1ccc(Br)o1)NCCCc1ccccc1,x,-38,0,x,38,x,x,x,x
NS(=O)(=O)c1ccc(NC(=O)CSc2nnc(Cc3cccs3)n2-c2ccccc2)cc1,x,10,0,x,-10,104,0,97,0
O=C(C[n+]1cc(-c2ccc(Cl)c(Cl)c2)n2c1CCC2)N1c2ccccc2Sc2ccccc21,-5,11,4.3*,-3,-11,105,0,108,0
CO[C@@H]1CN(C)C(=O)c2ccc(NC(=O)c3cccc(F)c3)cc2OC[C@H](C)N(C)C[C@@H]1C,x,x,x,3,x,x,x,x,x
CCOc1ccc(NC(=O)CN(C)C(=O)c2ccncc2)cc1OCC,-4,0,1,14,0,x,x,x,x
CN(C(=O)CSc1ncccn1)C1CCS(=O)(=O)C1 (configuration not stated),-3,-8,5.3*,3,8,112,0,117,0
CCCCCCCCn1ccc(=N)cc1,-1,-23,0.8*,-3,23,97,0,108,0
C[n+]1ccccc1/C=C/c1ccc([N+](=O)[O-])cc1,-5,4,1.4*,-3,-4,133,1,120,0
Cc1ccc(S(=O)(=O)N(C)C[C@@H]2OCCCC[C@H](C)Oc3ccc(NS(=O)(=O)c4ccccc4)cc3C(=O)N([C@H](C)CO)C[C@H]2C)cc1,x,x,x,-19,x,x,x,x,x
COc1ccc(-c2cn(CC[C@H]3CC[C@H](N)[C@@H](CO)O3)nn2)cc1,x,x,x,10,x,x,x,x,x
C[C@H](CO)N1C[C@H](C)[C@@H](CN(C)C(=O)Nc2cccc(F)c2)Oc2ncc(C3=CCCCC3)cc2C1=O,x,x,x,-1,x,x,x,x,x
CC(C)NC(=O)N(C)C[C@@H]1Oc2ccc(N(S(C)(=O)=O)S(C)(=O)=O)cc2C(=O)N(C)C[C@@H]1C,x,x,x,-2,x,x,x,x,x
COc1ccc(N/C=C/C(=O)c2ccc(Cl)cc2)cc1,-9,-13,15*,-1,13,94,0,100,0
C[C@H](CO)N1C[C@H](C)[C@@H](CN(C)C(=O)NC2CCCCC2)Oc2ncc(C#CCN(C)C)cc2C1=O,x,x,x,1,x,x,x,x,x
Cc1ccc(-n2c(=O)[nH]c3c(C(N)=O)nc(CC(C)C)nc32)cc1,-6,-2,0,x,2,x,x,x,x
O=C(COn1nnc2ccc(S(=O)(=O)N3CCOCC3)cc21)Nc1c(F)c(F)c(F)c(F)c1F,-2,2,0,3,-2,x,x,x,x
CCn1cc(CNC(=O)c2ccc(Cl)c([N+](=O)[O-])c2)c(C)n1,-3,-8,0,-3,8,x,x,x,x
CO[C@@H]1CN(C)C(=O)c2ccc(NC(=O)Nc3ccc(Cl)cc3)cc2OC[C@H](C)N(C)C[C@H]1C,x,x,x,5,x,x,x,x,x
O=C(Nc1ccc(O)cc1C(=O)O)c1ccc(NC(=O)c2ccco2)cc1,-3,-19,0,6,19,107,0,95,0
SMILES,CaV13 ICDI inh,SR-BI HDL uptake,Efflux pump mplx,FN deposition inh,SR-BI uptake up,Yeast cmpd fluor,CaMdr1 efflux inh,CaCdr2 efflux inh,CaCdr1 efflux inh
COc1c(C)cc(Br)cc1C(=O)Nc1ccccc1N1CCN(C(=O)c2ccccc2)CC1,2,43,1.0*,9,-43,106,0,94,0
COc1ccc(-c2sc3ccccc3c2-c2ccc(OCCN(C)C)cc2)cc1,u,2,1,5,-2,91,0,97,0
O=C1Nc2cc(C(=O)N3CCOCC3)ccc2SC1N1CCOCC1 (configuration not stated),-3,6,19*,6,-6,95,0,108,0
CCOC(=O)c1ccc(-c2cc(C)no2)[nH]1,-9,3,6.5*,x,-3,106,0,107,0
CO[C@@H]1CN(C)C(=O)c2cc(NC(C)=O)ccc2OC[C@H](C)N(C(=O)c2ccccc2F)C[C@H]1C,x,x,x,7,x,x,x,x,x
CS(=O)(=O)Nc1ccc(C(=O)Nc2ccc3c(c2)OCCO3)cc1,x,16,9.0*,x,-16,106,0,110,5
Cc1ccccc1-n1nc(C(=O)c2cccs2)cc(-c2nc3ccccc3[nH]2)c1=N,-3,31,0.3*,8,-31,95,0,104,0
COCCNC(=O)CSc1nc2cc(OC)c(OC)cc2c(=O)n1Cc1ccc(OC)cc1,-5,-9,0,12,9,x,x,x,x
